Activity calls are given as the source filed them. The calls are words filed in the database; no cut-off is given here.
What was measured:
[1] = Inhibition of amyloid beta (25 to 35)-mediated damage in Sprague-Dawley rat neurons assessed as dendritic extension at 1 uM treated 4 days after amyloid beta-challenge measured after 4 days by immunostaining method
Procedure, shortened: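 Rat cortical neurons were exposed to Aβ for 4 days before the test compounds were added. Dendrite length was quantified after a further 4 days. The vehicle control was 0.1% DMSO given to Aβ-exposed cells, and the normal control was cells without Aβ treatment.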

[2] = Inhibition of amyloid beta (1 to 42)-mediated damage in Sprague-Dawley rat neurons assessed as dendritic extension at 1 uM administered 3 days after amyloid beta-challenge measured after 5 days by immunostaining method
[3] = Inhibition of amyloid beta (1 to 42)-mediated damage in Sprague-Dawley rat neurons assessed as axonal extension at 1 uM treated 3 days after amyloid beta-challenge measured after 5 days by immunostaining method

Compound | inhibition [1] | inhibition [2] | inhibition [3]
N#C[C@]12CCC3(OCCO3)C3=CO[C@H](Cc4cc(OS(=O)(=O)C(F)(F)F)ccc41)[C@@H]32 | inactive | – | –
N#C[C@]12CCC3(OCCO3)C3=CO[C@H](Cc4ccc(O)cc41)[C@@H]32 | – | Active | Active
COc1cc2c(cc1O)C[C@H]1OC=C3[C@H]1[C@@]2(C#N)CCC31OCCO1 | – | Active | Active
N#C[C@]12CCC3(OCCO3)C3=CO[C@H](Cc4cc(OCc5cc(F)cc(F)c5)ccc41)[C@@H]32 | inactive | – | –
N#C[C@]12CCC3(OCCO3)C3=CO[C@H](Cc4cc(-c5ccccc5)ccc41)[C@@H]32 | inactive | – | –
CC(C)[Si](Oc1ccc2c(c1)C[C@H]1OC=C3[C@H]1[C@@]2(C#N)CCC31OCCO1)(C(C)C)C(C)C | inactive | – | –
COc1cc2c(cc1O)[C@]1(C#N)CCC3(OCCO3)C3=CO[C@H](C2)[C@@H]31 | – | Active | Active
N#C[C@]12CCC3(OCCO3)C3=CO[C@H](Cc4cc(OCc5ccccc5)ccc41)[C@@H]32 | inactive | – | –
N#C[C@]12CCC3(OCCO3)C3=CO[C@H](Cc4cc(OC(F)(F)F)ccc41)[C@@H]32 | inactive | – | –
N#C[C@]12CCC3(OCCO3)C3=CO[C@H](Cc4cc(O)ccc41)[C@@H]32 | Active | Active | –

From ChEMBL document CHEMBL1938363, “Synthesis of dihydrofuran-fused perhydrophenanthrenes having a phenolic hydroxyl group as a novel anti-Alzheimer's disease agent” (Bioorg Med Chem Lett, 2012)
